Data taken from ChEMBL document CHEMBL1143843, “Antiviral and cellular metabolism interactions between Dexelvucitabine and lamivudine” (Antimicrob Agents Chemother, 2007).
Calls of active or inactive are those of the source. The calls are words filed in the database; no cut-off is given here.

How the values were obtained:
CCRF-CEM [1] = assay: Reduction in [3H]dexelvucitabine triphosphate in human CEM cells per 10^6 cells at 33.3 uM; type: functional
Summary of the method: (§1)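 CEM or PHA-stimulated primary human PBM cells (2 x 10^6 per point) given 10 µM [3H]DFC plus unlabeled 3TC at 1, 33.3 or 100 µM for 4 h, in triplicate; 60% methanol extracts resolved by ion-pairing reverse-phase C18 HPLC; metabolites (TP, DP-choline) quantified by scintillation counting as pmol/10^6 cells.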

CCRF-CEM [2] = assay: Reduction in dexelvucitabine diphosphate choline level in human CEM cells at 33.3 uM; type: functional; parameters: scale not given: the % may be the effect or the level left; summary of the method: as §1
PBMC [3] = assay: Reduction in dexelvucitabine diphosphate choline level in human PBMC at 1 uM; type: functional; parameters: scale not given: the % may be the effect or the level left; summary of the method: as §1
CCRF-CEM [4] = assay: Reduction in [3H]dexelvucitabine triphosphate in human CEM cells at 1 uM; type: functional, cell-based
Summary of the method: (§2)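 Competition assay in triplicate in CEM and PHA-stimulated PBM cells (2 x 10^6 per point). Cells received 10 µM [3H]3TC plus unlabeled DFC, or 10 µM [3H]DFC plus unlabeled 3TC, with the unlabeled drug at 1, 33.3 or 100 µM, for 4 h. After cold-PBS washes, 60% methanol extracts were separated by ion-pair reverse-phase HPLC. Labeled metabolites, including TP and DP-choline, were quantified by scintillation counting against radiolabel alone.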

PBMC [5] = assay: Reduction in dexelvucitabine diphosphate choline level in human PBMC at 100 uM; type: functional; parameters: scale not given: the % may be the effect or the level left; summary of the method: as §1
PBMC [6] = assay: Reduction in dexelvucitabine diphosphate choline level in human PBMC at 33.3 uM; type: functional; parameters: scale not given: the % may be the effect or the level left; summary of the method: as §1
CCRF-CEM [7] = assay: (§3) Reduction in dexelvucitabine diphosphate choline level in human CEM cells at 1 uM; type: functional; parameters: scale not given: the % may be the effect or the level left; summary of the method: as §1
[8] = system: Human immunodeficiency virus 1; assay: Antiviral activity against HIV1 LAI in human PBM cells; type: functional, organism-based; details: Human immunodeficiency virus 1, LAI, PBMC
Summary of the method: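 HIV-1 LAI added to PHA-stimulated (3-day) primary human PBM cells 1 h before drugs; medium with recombinant IL-2 (26.5 units/ml); drugs alone or combined at fixed ratios (10:1, 3:1, 25:1, 100:1); 5 days culture; supernatant virus pelleted by centrifugation, RT activity measured radiometrically; combination index with confidence intervals by computer algorithm.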

CCRF-CEM [9] = assay: Reduction in [3H]dexelvucitabine triphosphate in human CEM cells per 10^6 cells at 100 uM; type: functional; summary of the method: as §1
CCRF-CEM [10] = assay: Reduction in dexelvucitabine diphosphate choline level in human CEM cells at 100 uM; type: functional; parameters: scale not given: the % may be the effect or the level left; summary of the method: as §1
CCRF-CEM [11] = assay: as §3; type: functional; parameters: scale not given: the % may be the effect or the level left; summary of the method: as §1; remark: listed apart in the source
PBMC [12] = assay: Reduction in dexelvucitabine diphosphate choline level in PHA-stimulated human PBMC at 1 uM; type: functional, cell-based; summary of the method: as §2
PBMC [13] = assay: Reduction of Lamivudine triphosphate level at 100 uM in human PBMC; type: functional; parameters: scale not given: the % may be the effect or the level left
Summary of the method: (§4)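 CEM or PHA-stimulated primary human PBM cells (2 x 10^6 per point) given 10 µM [3H]3TC plus unlabeled competitor at 1, 33.3 or 100 µM for 4 h, in triplicate; cells washed in cold PBS, extracted overnight in 60% methanol; metabolites separated by ion-pairing reverse-phase C18 HPLC (ammonium acetate/TBAP pH 7.0, methanol gradient); radioactivity counted; detection limit about 0.01 pmol/10^6 cells.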

CCRF-CEM [14] = assay: Reduction in Lamivudine diphosphate choline level in human CEM cells; type: functional, cell-based; summary of the method: as §2
CCRF-CEM [15] = assay: Reduction in Lamivudine metabolite level in human CEM cells at 1 uM; type: functional, cell-based; summary of the method: as §2
CCRF-CEM [16] = assay: Reduction of Lamivudine triphosphate level at 100 uM in human CEM cells; type: functional; parameters: scale not given: the % may be the effect or the level left; summary of the method: as §4
CCRF-CEM [17] = assay: Reduction in Lamivudine metabolite level in human CEM cells at 33.3 uM; type: functional; parameters: scale not given: the % may be the effect or the level left; summary of the method: as §4
CCRF-CEM [18] = assay: Reduction in Lamivudine metabolite level in human CEM cells at 100 uM; type: functional; parameters: scale not given: the % may be the effect or the level left; summary of the method: as §4
CCRF-CEM [19] = assay: Drug level in human CEM cells per 10^6 cells at 10 uM after 4 hrs; type: ADME, cell-based
Summary of the method: (§5)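 CEM cells or PBM cells stimulated 3 days with PHA, 2 x 10^6 cells per time point, were given 10 µM [3H]DFC or [3H]3TC for 4 h. Cells were washed three times in cold PBS and counted, with viability checked by trypan blue. Metabolites were extracted overnight in 60% methanol and resolved by ion-pair C18 HPLC (ammonium acetate/TBAP pH 7.0, 0–50% methanol), then radioactivity was counted. LOD was about 0.01 pmol/10^6 cells.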

PBMC [20] = assay: Drug level in human PBMC per 10^6 cells at 10 uM after 4 hrs; type: ADME, cell-based; summary of the method: as §5

Structure (SMILES): Nc1ccn([C@@H]2CS[C@H](CO)O2)c(=O)n1 (single isomer, unassigned) [LAMIVUDINE]
- Activity (CCRF-CEM [1]): 0.67 pmol
- Activity (CCRF-CEM [2]): 83%
- Activity (PBMC [3]): 48%
- Activity (CCRF-CEM [4]): inactive
- Activity (PBMC [5]): 92%
- Activity (PBMC [6]): 83%
- Activity (CCRF-CEM [7]): 74%
- EC50 [8]: 26 nM
- EC90 [8]: 120 nM
- Activity (CCRF-CEM [9]): 0.41 pmol
- Activity (CCRF-CEM [10]): 92%
- Activity (CCRF-CEM [11]): 74%
- Activity (PBMC [12]): Active

Structure (SMILES): Nc1nc(=O)n([C@H]2C=C[C@@H](CO)O2)cc1F [DEXELVUCITABINE]
- Activity (PBMC [13]): 46%
- Activity (CCRF-CEM [14]): inactive
- EC50 [8]: 75 nM
- EC90 [8]: 230 nM
- Activity (CCRF-CEM [15]): inactive
- Activity (CCRF-CEM [16]): 25%
- Activity (CCRF-CEM [17]): 10%
- Activity (CCRF-CEM [18]): 13%

Structure (SMILES): Nc1ccn([C@@H]2CS[C@H](COP(=O)(O)OP(=O)(O)OP(=O)(O)O)O2)c(=O)n1 [LAMIVUDINE TRIPHOSPHATE]
- Drug uptake (CCRF-CEM [19]): 5.7 pmol
- Drug uptake (PBMC [20]): 2.01 pmol
